Measurements taken from ChEMBL document CHEMBL1121883, “1-(Naphthylalkyl)-1H-imidazole derivatives, a new class of anticonvulsant agents” (J Med Chem, 1981).
Values joined by “and” are separate entries in the source; they are usually repeats but may differ in a detail not shown here. Identical values can stand only once.

Legend:
Mus musculus [1] = assay: Compound was evaluated for anticonvulsant activity by maximal electroshock assay(MES) in mice after po administration; 16-32; assay type: functional
Procedure, shortened: (§1)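 Male Hilltop ICR-derived mice (19-30 g), groups of 8-10, given compound or aqueous vehicle orally. The transcorneal 60-Hz shock (50 mA, 0.2 s) followed a 30 min pretreatment and a wire-hang neurological check (10 s). ED50 and 95% confidence limits were obtained from quantal data by the Litchfield-Wilcoxon method.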

Mus musculus [2] = assay: Dose of compound causing a neurological deficit in 50% of mice after ip administration; 13-115; assay type: functional
Procedure, shortened: (§2)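 Traction test in male Hilltop ICR-derived mice (19-30 g, groups of 8-10) just before electroshock, 15 min after ip or 30 min after oral dosing. Mice placed on a 16-gauge, 65-cm copper wire 40 cm above the table; deficit scored as failure to stay on for 10 s. ND50 with 95% limits by Litchfield-Wilcoxon.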

Mus musculus [3] = assay: Dose causing a neurological deficit in 50% of mice following p.o. administration.; assay type: functional; procedure, shortened: as §2
Rattus norvegicus [4] = assay: Compound was evaluated for anticonvulsant activity by maximal electroshock assay(MES) in rat after ip administration; 5.3-12; assay type: functional
Procedure, shortened: (§3)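 Male Simonsen Sprague-Dawley-derived rats, 80-110 g, groups of 8-10, dosed with compound or aqueous vehicle; pretreatment 15 min after ip or 30 min after oral dosing. Transcorneal electroshock, 150 mA, 60 Hz, 0.2 s, given after the wire test. ED50 with 95% confidence limits from quantal data by Litchfield-Wilcoxon.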

Rattus norvegicus [5] = assay: Compound was evaluated for anticonvulsant activity by maximal electroshock assay(MES) in rat after po administration; 11-42; assay type: functional; procedure, shortened: as §3
Rattus norvegicus [6] = assay: Dose of compound causing a neurological deficit in 50% of rat after ip administration; 26-92; assay type: functional
Procedure, shortened: (§4)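 Rats (Simonsen Sprague-Dawley-derived, 80-110 g, groups of 8-10) placed on a suspended 16-gauge, 65-cm copper wire just before electroshock. Deficit scored as inability to remain for 8 s. Pretreatment was 15 min ip or 30 min oral. Quantal data analysed by Litchfield-Wilcoxon to give ND50 with 95% limits.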

Rattus norvegicus [7] = assay: Dose of compound causing a neurological deficit in 50% of rat after po administration.; assay type: functional; procedure, shortened: as §4
Mus musculus [8] = assay: Protective index defined as ND50 (p.o.) divided by MES ED50(op); assay type: functional
Procedure, shortened: (§5)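 Ratio of ND50 from the wire traction test to MES ED50, both measured by the same route (ip or oral) in the same animals. Quantal dose-response data for each were evaluated by Litchfield-Wilcoxon.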

Mus musculus [9] = assay: Compound was evaluated for anticonvulsant activity by maximal electroshock assay(MES) in mice after po administration; 68-149; assay type: functional; procedure, shortened: as §1
Mus musculus [10] = assay: Anticonvulsant activity in mouse maximal electroshock assay following i.p. administration.; assay type: functional; conditions: ip
Procedure, shortened: (§6)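 Male Hilltop ICR-derived mice (19-30 g), groups of 8-10, dosed ip with compound or aqueous vehicle. After 15 min pretreatment, a transcorneal 60-Hz, 50 mA shock was given for 0.2 s. Just before the shock, each mouse was tested on a horizontal wire (10 s). Quantal data were analysed by Litchfield-Wilcoxon to give ED50 with 95% confidence limits.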

Mus musculus [11] = assay: Dose of compound causing a neurological deficit in 50% of mice after ip administration; assay type: functional; procedure, shortened: as §2
Mus musculus [12] = assay: Protective index is defined as ND50 (i.p.) divided by MES ED50(i.p.); assay type: functional; procedure, shortened: as §5
Mus musculus [13] = assay: Compound was evaluated for anticonvulsant activity by maximal electroshock assay(MES) in mice after po administration; 33-62; assay type: functional; procedure, shortened: as §1
Mus musculus [14] = assay: Dose of compound causing a neurological deficit in 50% of mice after ip administration; 32-89; assay type: functional; procedure, shortened: as §2
[15] = Lethal dose was measured in mice after ip administration.; assay type: toxicity, organism-based; conditions: mouse, in vivo
Procedure, shortened: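 Male Simonsen ICR-derived mice (16-24 g), groups of three, given compound ip in increasing doses within a behavioral screen. Deaths counted on day 5, and LD50 estimated from 5-day survival. Quantal data analysed by the Litchfield-Wilcoxon method.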

Mus musculus [16] = assay: Compound was evaluated for anticonvulsant activity by maximal electroshock assay(MES) in mice after ip administration; 23-38; assay type: functional; procedure, shortened: as §6
Mus musculus [17] = assay: Dose of compound causing a neurological deficit in 50% of mice after ip administration; 70-93; assay type: functional; procedure, shortened: as §2
Mus musculus [18] = assay: Compound was evaluated for anticonvulsant activity by maximal electroshock assay(MES) in mice after po administration; 41-77; assay type: functional; procedure, shortened: as §1
Mus musculus [19] = assay: Dose of compound causing a neurological deficit in 50% of mice after ip administration; 16-49; assay type: functional; procedure, shortened: as §2
Mus musculus [20] = assay: Compound was evaluated for anticonvulsant activity by maximal electroshock assay(MES) in mice after ip administration; 37-68; assay type: functional; procedure, shortened: as §6
Mus musculus [21] = assay: Dose causing a neurological deficit in 50% of mice after ip administration.; assay type: functional; procedure, shortened: as §2
Mus musculus [22] = assay: Compound was evaluated for anticonvulsant activity by maximal electroshock assay(MES) in mice after ip administration; 9-26; assay type: functional; procedure, shortened: as §6
Mus musculus [23] = assay: Dose of compound causing a neurological deficit in 50% of mice after ip administration; 17-61; assay type: functional; procedure, shortened: as §2
Mus musculus [24] = assay: Compound was evaluated for anticonvulsant activity by maximal electroshock assay(MES) in mice after ip administration; 8-13; assay type: functional; procedure, shortened: as §6
Mus musculus [25] = assay: Dose of compound causing a neurological deficit in 50% of mice after ip administration; 16 to > 100; assay type: functional; procedure, shortened: as §2
Mus musculus [26] = assay: Dose of compound causing a neurological deficit in 50% of mice after ip administration; 79-125; assay type: functional; procedure, shortened: as §2
Rattus norvegicus [27] = assay: Compound was evaluated for anticonvulsant activity by maximal electroshock assay(MES) in rat after po administration; 34-83; assay type: functional; procedure, shortened: as §3
Rattus norvegicus [28] = assay: Dose of compound causing a neurological deficit in 50% of rat after ip administration.; assay type: functional; procedure, shortened: as §4
Mus musculus [29] = assay: Compound was evaluated for anticonvulsant activity by maximal electroshock assay(MES) in mice after ip administration; 14-23; assay type: functional; procedure, shortened: as §6
Rattus norvegicus [30] = assay: Compound was evaluated for anticonvulsant activity by maximal electroshock assay(MES) in rat after ip administration; 8-23; assay type: functional; procedure, shortened: as §3
Mus musculus [31] = assay: Compound was evaluated for anticonvulsant activity by maximal electroshock assay(MES) in mice after ip administration; 27-41; assay type: functional; procedure, shortened: as §6
Mus musculus [32] = assay: Dose of compound causing a neurological deficit in 50% of mice after ip administration; 34-82; assay type: functional; procedure, shortened: as §2
Mus musculus [33] = assay: Compound was evaluated for anticonvulsant activity by maximal electroshock assay(MES) in mice after ip administration; 14-24; assay type: functional; procedure, shortened: as §6
Mus musculus [34] = assay: compound was evaluated for anticonvulsant activity by maximal electroshock assay(MES) in mice after po administration.; assay type: functional
Procedure, shortened: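 Male Hilltop ICR-derived mice, 19-30 g, groups of 8-10, dosed orally with compound or aqueous vehicle. Transcorneal electroshock (50 mA, 60 Hz, 0.2 s) delivered 30 min after dosing, immediately after a wire-hang neurological test. ED50 with 95% confidence limits estimated from quantal data by Litchfield-Wilcoxon.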

Rattus norvegicus [35] = assay: Compound was evaluated for anticonvulsant activity by maximal electroshock assay(MES) in rat after po administration.; assay type: functional; procedure, shortened: as §3
Rattus norvegicus [36] = assay: Compound was evaluated for anticonvulsant activity by maximal electroshock assay(MES) in rat after ip administration.

Cl.c1ccc2c(C3(Cn4ccnc4)OCCO3)cccc2c1
ED50 (Mus musculus [1]): 23 mg/kg | ND50 (Mus musculus [2]): 28 mg/kg | ND50 (Mus musculus [3]): >100 mg/kg | ED50 (Rattus norvegicus [4]): 7.8 mg/kg | ED50 (Rattus norvegicus [5]): 22 mg/kg | ND50 (Rattus norvegicus [6]): 44 mg/kg | ND50 (Rattus norvegicus [7]): ~200 mg/kg | PI (Mus musculus [8]): >4.3 and ~9

CCc1ccc2cc(C3(Cn4ccnc4)OCCO3)ccc2c1.Cl
ED50 (Mus musculus [9]): 100 mg/kg | ED50 (Mus musculus [10]): 25 mg/kg | ND50 (Mus musculus [11]): >100 mg/kg | ND50 (Mus musculus [3]): >200 mg/kg | PI (Mus musculus [8]): >2 | PI (Mus musculus [12]): >4

CC1(C)COC(Cn2ccnc2)(c2ccc3ccccc3c2)OC1.Cl
ED50 (Mus musculus [13]): 47 mg/kg | ND50 (Mus musculus [14]): 52 mg/kg | ND50 (Mus musculus [3]): >100 mg/kg | LD50 [15]: > 100 mg/kg | PI (Mus musculus [8]): >2.1 | PI (Mus musculus [12]): 2

CC(C)c1ccc(C(=O)Cn2ccnc2)c2ccccc12.Cl
ED50 (Mus musculus [16]): 28 mg/kg | ND50 (Mus musculus [17]): 81 mg/kg | PI (Mus musculus [12]): 2.9

Cl.c1ccc2cc(C3(Cn4ccnc4)OCCCO3)ccc2c1
ED50 (Mus musculus [18]): 57 mg/kg | ND50 (Mus musculus [19]): 30 mg/kg | ND50 (Mus musculus [3]): >100 mg/kg | PI (Mus musculus [8]): >1.7 | PI (Mus musculus [12]): 1.8

Cl.O=C(Cn1ccnc1)c1ccc2cc(Cl)ccc2c1
ED50 (Mus musculus [20]): 51 mg/kg | ND50 (Mus musculus [21]): >100 mg/kg | PI (Mus musculus [12]): >2

O=S(=O)(O)O.c1ccc(OC(Cn2ccnc2)c2ccc3ccccc3c2)cc1 (stereo not given)
ED50 (Mus musculus [22]): 15 mg/kg | ND50 (Mus musculus [23]): 32 mg/kg | PI (Mus musculus [12]): 2.1

COC(CCn1ccnc1)c1ccc2ccccc2c1.O=S(=O)(O)O (stereo not given)
ED50 (Mus musculus [24]): 11 mg/kg | ND50 (Mus musculus [25]): >39 mg/kg | PI (Mus musculus [12]): 3.5

Cl.O=C(OC(Cn1ccnc1)c1ccc2ccccc2c1)c1ccccc1 (stereo not given)
ND50 (Mus musculus [26]): 99 mg/kg | ED50 (Rattus norvegicus [27]): 53 mg/kg | ND50 (Rattus norvegicus [28]): >100 mg/kg | ND50 (Rattus norvegicus [7]): >100 mg/kg | PI (Mus musculus [12]): 5.2 | ED50 (Mus musculus [29]): 19 mg/kg | ED50 (Rattus norvegicus [30]): 14 mg/kg

c1ccc2cc(C3(CCn4ccnc4)OCCO3)ccc2c1
ND50 (Mus musculus [21]): >100 mg/kg | PI (Mus musculus [12]): >2.9 | ED50 (Mus musculus [31]): 35 mg/kg

COC(Cn1ccnc1)c1cccc2ccccc12 (stereo not given)
ND50 (Mus musculus [32]): 51 mg/kg | ED50 (Mus musculus [33]): 19 mg/kg | PI (Mus musculus [12]): 2.7

O=C1NC(=O)C(c2ccccc2)(c2ccccc2)N1 [PHENYTOIN]
ED50 (Mus musculus [10]): 13 mg/kg | ND50 (Mus musculus [21]): >300 mg/kg | ND50 (Mus musculus [3]): >200 mg/kg | LD50 [15]: > 300 mg/kg | ED50 (Mus musculus [34]): 22 mg/kg | ED50 (Rattus norvegicus [35]): 85 mg/kg | ND50 (Rattus norvegicus [28]): >300 mg/kg | ND50 (Rattus norvegicus [7]): >300 mg/kg | PI (Mus musculus [12]): >23.1 | ED50 (Rattus norvegicus [36]): 21 mg/kg
